# Screening data deposited in PubChem BioAssay by several laboratories.
# Compounds with a hit are over-represented: about 2% of the library has one in this group of screens.
# FLuc inh counter: counter-screen for luciferase assay inhibitors: firefly luciferase inhibition; ATPLite firefly luciferase biochemical luminescence, 10 min; inhibition, % at 10 µM; 200,000 tested, 1.5% active; AID 1006;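 active = inhibition above about 50% when tested at 10 µM, limit read from the data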
# Target sequence (P08659 whole entry, looked up): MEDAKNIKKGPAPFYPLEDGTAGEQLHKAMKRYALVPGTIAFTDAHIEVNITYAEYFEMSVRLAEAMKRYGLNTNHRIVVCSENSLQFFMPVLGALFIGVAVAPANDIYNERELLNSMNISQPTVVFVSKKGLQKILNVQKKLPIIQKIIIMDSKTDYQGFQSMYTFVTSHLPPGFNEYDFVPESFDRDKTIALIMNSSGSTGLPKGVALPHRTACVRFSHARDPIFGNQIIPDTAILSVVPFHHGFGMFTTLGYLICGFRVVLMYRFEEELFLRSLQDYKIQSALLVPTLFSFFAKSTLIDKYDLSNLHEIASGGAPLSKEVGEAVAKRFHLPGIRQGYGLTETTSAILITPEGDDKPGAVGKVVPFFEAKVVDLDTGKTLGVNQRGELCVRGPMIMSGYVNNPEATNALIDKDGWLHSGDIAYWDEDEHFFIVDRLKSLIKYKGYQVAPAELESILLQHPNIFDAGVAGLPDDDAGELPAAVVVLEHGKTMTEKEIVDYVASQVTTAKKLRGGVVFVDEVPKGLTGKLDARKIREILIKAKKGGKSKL
# C8 TRAIL sens: caspase-8 TRAIL sensitization | NB7+C8 cells + TRAIL, ATPlite viability luminescence | 360,000 tested, 1% active | inhibition (viability loss, TRAIL sensitization), % at 10 µM | AID 624354;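 active = compounds causing at least 50% loss of cell viability in the single-dose screen, relative to plate controls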
# FLuc stim CS: firefly luciferase counter-screen for stimulation assays; P08659; ATPlite luciferase biochemical, luminescence, 10 min; 0 = ATP-free wells, 1 = DMSO control; activation factor at 10 µM; 200,000 tested, under 10 active;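 active = luciferase activation factor, scaled between plate controls, of at least 2 with compound at 10 µM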
#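 System: luciferase plus luciferin reagent, cell-free; medium: PBS as buffer for the ATP substrate; dosing: test compounds dosed from 2 mM stocks in 100% DMSO; timing: 10 min post-reagent at room temperature; measured by: luminescence measurement of luciferase light output; evaluation: luciferase activation, seen as luminescence increase over controls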
# PPC-1+TRAIL kill: PPC-1 cancer cell killing with TRAIL present | PPC-1 cells + TRAIL, ATPLite viability luminescence | cell killing (% activity), % at 4 µM or 5 µM | 220,000 tested, 0.41% active | AID 1443;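 active = cell killing above 50% in the first pass at 4 µM, then a duplicate retest at 5 µM averaging 50% or more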;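 also: plate controls were cells with TRAIL plus DMSO for no effect and medium-only wells lacking cells for full effect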
# HSP90 inh: HSP90 refolding inhibition in rabbit reticulocyte lysate; 290,000 tested, 0.91% active; luciferase refolding luminescence, 3 h; inhibition, % at 5.6 µM;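 active = inhibition above the screen-wide mean plus 3 SD, computed separately per campaign, cut at about 16% in these data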;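 also: 0% = DMSO wells and 100% = 60 µM geldanamycin wells; inhibitors lower the luminescence because luciferase stays unfolded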
# An asterisk follows results filed as active; nt = no result shown.
SMILES,FLuc inh counter,C8 TRAIL sens,FLuc stim CS,PPC-1+TRAIL kill,HSP90 inh
CC(C)c1csc(CN2CCC(C(=O)Nc3cccc(-c4ccco4)c3)CC2)n1,nt,-9.0,nt,nt,nt
CS(=O)(=O)c1ncc(Cl)c(C(=O)Nc2ccc(N3CCOCC3)cc2)n1,8.9,72.7*,0.9,8.2,0.8
COc1ccccc1CCC(=O)NNC(=O)c1ccc(Br)cc1,nt,14.5,nt,nt,-0.3
O=C(c1ccc(CSc2nc3ccncc3[nH]2)cc1)N1CCCCC1,67.8*,43.7,0.3,35.6,3.9
Cc1ccsc1/C=N/NC(=O)Cc1cccn1C,-3.3,0.7,1,1.1,-0.4
COc1ccc2oc(C(=O)Nc3nnc(C)s3)c(C)c2c1,nt,70.4*,nt,nt,nt
Cc1cc(C)c(CN2CCN(C(=O)CC[C@H]3O[C@@H](n4ccc(=O)[nH]c4=O)[C@H](O)[C@@H]3O)CC2)c(C)c1,nt,1.1,nt,nt,nt
COc1cccc(C=NNc2nnc(NN=Cc3cccc(OC)c3OC)c3ccccc23)c1OC,nt,80.0*,nt,nt,nt
O=C(Nc1cccnc1)c1sc2cccc(F)c2c1Cl,26.1,5.9,0.7,-10.3,-3.1
Cc1cc(Cl)ccc1NC(=S)NCC(O)c1ccccc1 (stereo not drawn),nt,19.6,nt,nt,-2.5
Cc1ccc(O)c(/C=N/NC(=O)c2[nH]ncc2Br)c1,74.0*,-5.8,0.3,7.6,-1.6
Cc1ccc(-c2noc(-c3ccccc3F)n2)cc1,56.7*,25.5,0.4,6.7,-2.0
Oc1ccc(-c2cn3ccccc3n2)cc1O,nt,26.0,nt,nt,-4.4
N#C/C(=N\Nc1ccccc1)C(=N)N1CCCCC1,60.9*,29.1,0.4,20.0,-3.3
Cc1[nH]cnc1C(=O)N/N=C/c1c(Cl)cccc1Cl,nt,59.2*,nt,nt,5.0
COc1ccc(NC(=O)c2ccc(COCC(F)(F)C(F)F)cc2)cc1OC,4.9,10.5,1,6.2,1.4
CN1CCc2c(sc(NC(=O)c3ccc([N+](=O)[O-])o3)c2C(N)=O)C1,nt,59.9*,nt,nt,4.2
CC(=O)c1sc(Nc2nc3ccc(F)cc3s2)nc1C,27.9,35.3,0.7,33.7,2.2
Cc1ccc(C2CC(c3cccs3)=NN2C(=O)CCl)cc1 (stereo not drawn),nt,77.4*,nt,nt,2.8
CCCNc1ncnc2c1cnn2-c1ccc(OC)cc1,43.1,nt,0.6,nt,9.4
O=C(Nc1cc(S(=O)(=O)N2CCOCC2)ccc1N1CCOCC1)c1ccc([N+](=O)[O-])s1,nt,53.1*,nt,nt,nt
CC(C)(C)OC(=O)N1CCc2onc(-c3ccc(Cl)cc3)c2C1=O,nt,4.9,nt,nt,nt
C/C(=N\Nc1cccc2cccnc12)c1ccccc1O,68.5*,39.9,0.3,37.0,-1.2
c1ccc(CNc2nc(NCC3CC3)nc3cc(-c4ccccc4)sc23)cc1,nt,54.9*,nt,nt,nt
CCCCn1c(N)c(N(CCC(C)C)C(=O)c2ccc([N+](=O)[O-])s2)c(=O)[nH]c1=O,nt,9.4,nt,nt,nt
SMILES,FLuc inh counter,C8 TRAIL sens,FLuc stim CS,PPC-1+TRAIL kill,HSP90 inh
CN1/C(=C\C(=O)c2cccnc2)C(C)(C)c2ccccc21,-1.9,-10.2,1,-3.9,-3.3
CC1(C)CC2=C(CO1)C(=S)NC(c1ccccc1)N2CC1CCCO1 (stereo not drawn),nt,-8.7,nt,4.5,4.3
O=C(CC1(O)C(=O)N(Cc2cccc3ccccc23)c2ccccc21)c1cccnc1 (stereo not drawn),68.8*,20.7,0.3,1.5,-0.3
CN(C)c1ccc(/C=N/N=C/c2ccccc2O)cc1,36.7,23.2,0.6,16.2,-6.3
Cc1ccc(CNC(=O)CCc2c(C)nn(-c3ccc(N4CCOCC4)nn3)c2C)cc1,nt,-19.2,nt,nt,3.6
N/C(=N\OC(=O)c1cccc(F)c1)c1ccccc1,91.1*,74.2*,0.1,19.5,-1.9
Cc1ccc(C(=O)N/C(=C\c2ccc(-c3ccccc3[N+](=O)[O-])o2)C(=O)NCCN(C)C)cc1,nt,53.5*,nt,nt,6.0
COc1ccccc1Nc1nc(N)nc(CCl)n1,nt,91.8*,nt,25.6,-0.2
COc1ccc(CCN2CC(C(=O)NCCc3cccnc3)CCC2=O)cc1 (stereo not drawn),nt,0.8,nt,nt,-5.5
COc1ccccc1C(=O)NC(CCSC)C(=O)OC(C)C(=O)NC1CC1 (stereo not drawn),nt,7.5,nt,nt,nt
Cc1cc(O)c(C(=O)/C=C/c2ccccc2)c(=O)o1,nt,5.5,nt,nt,2.9
CCC(=O)Nc1ccc(C(=O)Cn2ncc(Cl)c(Cl)c2=O)cc1,nt,93.6*,nt,11.4,-1.2
CCCCn1c(CCl)nc2cc(S(=O)(=O)N3CCOCC3)ccc21,nt,68.6*,nt,nt,nt
Nc1ncnc2c1ncn2[C@@H]1O[C@H](C(=O)NCC2CCN(Cc3ccccc3)CC2)[C@@H](O)[C@H]1O,nt,-5.3,nt,nt,nt
CCN(CC)CCNC(=O)CCN1N=C(c2ccccc2)CCC1=O,nt,-12.7,nt,nt,1.1
COc1ccc(C(=O)Nc2cccc(-c3ccc(N4CCOCC4)nn3)c2)cc1OC,nt,64.0*,nt,nt,nt
O=C(CCc1c[nH]c2ccccc12)NCCc1ccc(Cl)cc1,nt,-0.5,nt,nt,-0.1
CCN(CC)S(=O)(=O)c1ccc(NC(=O)Nc2cccc(C(F)(F)F)c2)cc1,-7.7,68.7*,1.1,1.7,1.5
CCN1CCN(C(=O)CNC(=O)c2nn(-c3ccc(OC)cc3)c(=O)c3ccccc23)CC1,nt,-5.1,nt,nt,3.7
CCOC(=O)c1cc2c(C)n(-c3ccc(C)cc3)c(C)c2ccc1=O,84.3*,58.7*,0.2,-4.2,2.9
C#Cc1ccc([C@@H]2C=C(C(=O)Nc3ccccc3)O[C@H](OCC)[C@H]2CCCO)cc1,1.1,79.5*,1,20.7,-3.0
O/C(=C\c1nc2ccccc2nc1/C=C(\O)c1ccccc1)c1ccccc1,73.2*,-3.9,0.3,13.4,2.4
CSc1cccc(CN2CCN(CCC(C)C)C(CCO)C2)c1 (stereo not drawn),-6.1,2.9,1.1,3.5,-0.1
COc1ccccc1C(=O)N1CC(=O)Nc2ccc(F)cc2C1c1ccccc1 (stereo not drawn),nt,2.5,nt,nt,0.6
S=C1c2ccccc2CN1c1ccccc1,8.4,-11.6,0.9,12.8,-3.3
SMILES,FLuc inh counter,C8 TRAIL sens,FLuc stim CS,PPC-1+TRAIL kill,HSP90 inh
O=C(Nc1cccc(NC(=O)c2cccs2)c1)c1ccc([N+](=O)[O-])o1,nt,34.0,nt,37.0,32.9*
O=C1C(C=Nc2ccccc2)=C(O)c2ccccc21,85.8*,49.9*,0.1,29.0,16.8*
Cc1ccc(OCC(=O)N/N=C/C=C/c2ccco2)cc1C,39.1,4.9,0.6,-3.6,3.1
COc1cc(NCCCCC(C)N)c2nccc(C)c2c1 (stereo not drawn),nt,53.6*,nt,nt,nt
c1ccc(/N=C2\N=C(Nc3ccccn3)c3ccccc32)nc1,nt,48.1*,nt,nt,nt
O=C(NCc1cccs1)c1ccc(-c2ccc(F)c(F)c2)c2ccoc12,nt,-8.0,nt,nt,nt
CCN(CC)S(=O)(=O)c1cc(NC(=O)Cn2ncc(Cl)c(Cl)c2=O)ccc1C,nt,62.1*,nt,17.1,5.1
CC(C)CC(NC(=O)C(CO)NC(=O)C1CCC(=O)N1)C(N)=O (stereo not drawn),-11.0,-2.7,1.1,-1.6,-4.5
Cn1ncc(Br)c1NC(=O)Nc1ccccc1,nt,-13.2,nt,nt,2.0
